Reference: article PMC5049450 (Journal of Clinical Pharmacology, 2015)
Like-named read-outs stand apart in the source and are kept apart here.

Assays:
[1] = rats; cited from earlier work
[2] = cited from earlier work
[3] = healthy volunteers, cited from earlier work
[4] = cited from earlier work; remark: listed apart in the source
Safety assessment = format: in vivo, human
Outline: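 Noncancer Child–Pugh mild, moderate or severe hepatic impairment subjects (6 per group) and 13 healthy controls received one oral test-compound dose after an overnight fast. Safety was monitored throughout through adverse events, clinical laboratory tests, ECGs and physical examinations. Adverse events were graded by NCI-CTCAE v4.03 and relationship to drug was recorded. Safety follow-up was on day 31.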

plasma protein = conditions: across species; independent of drug concentration; cited from earlier work
[5] = increased solubility at low pH; cited from earlier work
[6] = patients with advanced solid tumors, cited from earlier work
CYP3A = conditions: phase‐1 oxidative metabolism; cited from earlier work
[7] = format: in vivo, human; design: AUC∞, unbound buparlisib GMR (90%CI) / Cmax, total buparlisib GMR (90%CI) / Cmax, unbound buparlisib GMR (90%CI): unit not given beside the values; conditions: for increase in Cmax compared with normal hepatic function / increase in buparlisib exposure (AUC∞) compared with normal hepatic function: total buparlisib
Outline: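 After a single oral dose following an overnight fast, K3EDTA blood was drawn predose and at 0.5–336 h. Samples were centrifuged at 1500 g for 10 min at 3–5 °C and plasma stored at –70 °C. Plasma levels were measured by validated LC-MS/MS after solid-phase extraction with a stable-labelled internal standard. Parameters were derived by noncompartmental analysis and compared by ANOVA of log-transformed values, with hepatic function as the fixed effect.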

[8] = coadministration with ritonavir
[9] = moderate‐hepatic‐function group
[10] = linear regression, severe hepatic impairment relative to control group (1.6 vs 1.0), not statistically significant
[11] = linear regression, severe hepatic impairment relative to control group (29.7 g/L vs 45.2 g/L), not statistically significant
[12] = mild hepatic impairment versus normal hepatic function group, 30 mg
[13] = moderate hepatic impairment versus normal hepatic function group, 30 mg

Compound: Nc1cc(C(F)(F)F)c(-c2cc(N3CCOCC3)nc(N3CCOCC3)n2)cn1 [buparlisib]
- dose eliminated renally [1]: 20–30%
- maximum tolerated dose [2]: 100 mg/day
- apparent clearance ([3]; buparlisib with ritonavir): 3.27 L/h
- elimination half‐life (T1/2) ([3]; buparlisib with ritonavir): 71.6 h
- apparent clearance ([3]; buparlisib without ritonavir): 5.37 L/h
- elimination half‐life (T1/2) ([3]; buparlisib without ritonavir): 53.3 h
- increase in Cmax geometric mean ratio [3, 8]: 19%
- increase in buparlisib exposure (AUC∞) [3, 8]: 73%
- permeability [4]: highly permeable
- subjects with QTcF >450 milliseconds (Safety assessment; all subjects): Eight subjects
- subjects with QTcF increase of >30 milliseconds from baseline (Safety assessment; all subjects): Six subjects
- subjects with QTcF increase of >30 milliseconds from baseline (Safety assessment; mild‐hepatic‐function group): 2
- subjects reporting treatment‐related AEs (Safety assessment; moderate hepatic impairment, grade‐1 prolonged QTcF, grade‐1 hypertension): 2 subjects
- subjects with QTcF >450 milliseconds (Safety assessment; [9]): 4
- subjects with QTcF increase of >30 milliseconds from baseline (Safety assessment; [9]): 2
- subjects reporting treatment‐related AEs (Safety assessment; normal hepatic function, grade‐1 dizziness, grade‐1 dermatitis acneiform): 2 subjects
- subjects with QTcF increase of >30 milliseconds from baseline (Safety assessment; normal‐hepatic‐function group): 2
- subjects reporting treatment‐related AEs (Safety assessment; severe hepatic impairment, grade‐2 thrombocytopenia): 1 subject
- subjects with QTcF >450 milliseconds (Safety assessment; severe‐hepatic‐function group): 4
- deaths during the study (Safety assessment; single oral 30 mg, all subjects (N = 31)): no deaths
- tolerability (Safety assessment; single oral 30‐mg dose, subjects with and without hepatic impairment): well tolerated
- plasma protein binding (plasma protein): 79–85%
- solubility [5]: soluble
- increases in Cmax and AUC0–24 with dose ([6]; following multiple doses): approximately dose‐proportional
- time of maximum plasma concentrations postdose [6]: 1 to 4 h
- estimated fraction metabolized by CYP3A (CYP3A): > 0.9
- AUC(0-inf) ([7]; human, plasma, po, 30 mg, AUC∞, geometric mean (CV%), single oral 30 mg, fasted, normal hepatic function (n = 13)): 6010 ng·h/mL
- Cmax ([7]; human, plasma, po, 30 mg, Cmax, geometric mean (CV%), single oral 30 mg, fasted, normal hepatic function (n = 13)): 221 ng/mL
- half-life ([7]; human, plasma, po, 30 mg, T1/2, geometric mean (CV%), single oral 30 mg, fasted, normal hepatic function (n = 13)): 53 h
- Tmax ([7]; human, plasma, po, 30 mg, Tmax, median (range), single oral 30 mg, fasted, normal hepatic function (n = 13)): 1 h
- Vd/F ([7]; human, plasma, po, 30 mg, Vz/F, geometric mean (CV%), single oral 30 mg, fasted, normal hepatic function (n = 13)): 381 L
- increase in AUC∞ associated with higher (52%) INR [7, 10]: 15%
- increase in Cmax associated with higher (52%) INR [7, 10]: 11%
- increase in AUC∞ associated with lower (34%) baseline albumin level [7, 11]: 26%
- increase in Cmax associated with lower (34%) baseline albumin level [7, 11]: 15%
- AUC∞, unbound buparlisib GMR (90%CI) [7, 12]: 1.17 (0.84, 1.64)
- Cmax, total buparlisib GMR (90%CI) [7, 12]: 1.26 (1.00, 1.58)
- Cmax, unbound buparlisib GMR (90%CI) [7, 12]: 1.28 (0.99, 1.64)
- increase in Cmax compared with normal hepatic function ([7]; mild hepatic impairment): 26%
- increase in buparlisib exposure (AUC∞) compared with normal hepatic function ([7]; mild hepatic impairment): 16%
- AUC∞, unbound buparlisib GMR (90%CI) [7, 13]: 1.18 (0.84, 1.65)
- Cmax, total buparlisib GMR (90%CI) [7, 13]: 1.08 (0.87, 1.36)
- Cmax, unbound buparlisib GMR (90%CI) [7, 13]: 1.12 (0.87, 1.44)
- increase in Cmax compared with normal hepatic function ([7]; moderate hepatic impairment): 8%
- increase in buparlisib exposure (AUC∞) compared with normal hepatic function ([7]; moderate hepatic impairment): 14%
- Cmax, total buparlisib GMR (90%CI) ([7]; severe hepatic impairment versus normal hepatic function group, 30 mg): 1.45 (1.15, 1.81)
- increase in Cmax compared with normal hepatic function ([7]; severe hepatic impairment): 45%
- increase in buparlisib exposure (AUC∞) compared with normal hepatic function ([7]; severe hepatic impairment): 20%
- CL/F, geometric mean (CV%) ([7]; single oral 30 mg, fasted, mild hepatic impairment, Child–Pugh A (n = 6)): 4.3 (46) L/h
- CL/F, geometric mean (CV%) ([7]; single oral 30 mg, fasted, moderate hepatic impairment, Child–Pugh B (n = 6)): 4.4 (62) L/h
- CL/F, geometric mean (CV%) ([7]; single oral 30 mg, fasted, normal hepatic function (n = 13)): 5.0 (37) L/h
- CL/F, geometric mean (CV%) ([7]; single oral 30 mg, fasted, severe hepatic impairment, Child–Pugh C (n = 6)): 4.2 (41) L/h
- secondary absorption peak, time postdose ([7]; single oral 30 mg, subjects with or without hepatic impairment): approximately 24 hours
